Data taken from ChEMBL document CHEMBL1145908 (J Med Chem, 2003).
Calls of active or inactive are those of the source. The calls are words filed in the database; no cut-off is given here. Residues, ends and D or L forms follow the SMILES beside them. *: point of attachment. X1 = CC(C)CCC[C@@H](C)[C@H]1CCC2C3CC=C4C[C@H](SC[C@@H]5CCN6CC[C@@H](CSCC(=O)*)NC6=N5)CC[C@]4(C)C3CC[C@@]21C; X3 = CC(C)(C)[Si](OC[C@@H]1CCN2CC[C@@H](COC(=O)CCCCC(=O)*)NC2=N1)(c1ccccc1)c1ccccc1; X5 = CC(C)(C)[Si](OC[C@@H]1CCN2CC[C@@H](CNC(=O)CCCCC(=O)*)NC2=N1)(c1ccccc1)c1ccccc1; X2 = CC(C)(C)[Si](OCC1CCN2CCC(CSCC(=O)*)NC2=N1)(c1ccccc1)c1ccccc1; X4 = O=C(CCCCC(=O)*)OC[C@@H]1CCN2CC[C@@H](CO)N=C2N1; X6 = O=C(CCCCC(=O)*)NC[C@@H]1CCN2CC[C@@H](CO)N=C2N1; OBn = c1ccc(CO*)cc1; Bn = c1ccc(C*)cc1

Experiments:
[1] = target: Human immunodeficiency virus type 1 protease (Human immunodeficiency virus 1, UniProt Q72874); assay: In vitro inhibitory activity against HIV-1 Protease
Procedure, shortened: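 Recombinant HIV-1 PR expressed in E. coli (pET9c-PR). Fluorogenic DABCYL-γ-abu-[…]EDANS substrate 5.2 μM, enzyme 7.5 nM, in 100 mM sodium acetate, 1 mM EDTA, 1 M NaCl, pH 4.7, 30 °C, 3% DMSO final. Fluorescence read at ex 340/em 490 nm. IC50 fitted from % inhibition across 0.5–28 μM inhibitor. Ki derived by Zhang's method using 1.88–28 nM enzyme.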

[2] = target: Human immunodeficiency virus type 1 protease (Human immunodeficiency virus 1) (UniProt Q72874); assay: Dimerization inhibition against HIV-1 Protease
Procedure, shortened: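 Recombinant HIV-1 PR expressed in E. coli (pET9c-PR). Hydrolysis of DABCYL-γ-abu-[…]EDANS (5.2 μM) was followed by fluorescence (ex 340/em 490 nm) in 100 mM sodium acetate, 1 mM EDTA, 1 M NaCl, pH 4.7, 30 °C, with 3% DMSO final. Initial rates were taken at ≥7 enzyme levels (1.88–28 nM) per inhibitor concentration. Kic/Kid were obtained by Zhang's method from [E]0/√vi vs √vi plots.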

[3] = target: Human immunodeficiency virus type 1 protease (Human immunodeficiency virus 1) (UniProt Q72874); assay: Inhibitory activity against HIV-1 Protease at 14 uM
[4] = target: Human immunodeficiency virus type 1 protease (Human immunodeficiency virus 1) (UniProt Q72874); assay: Competitive inhibition against HIV-1 Protease
[5] = target: Human immunodeficiency virus type 1 protease (Human immunodeficiency virus 1) (UniProt Q72874); assay: In vitro inhibitory activity against HIV-1 Protease; No inhibition
[6] = target: Human immunodeficiency virus type 1 protease (Human immunodeficiency virus 1) (UniProt Q72874); assay: Inhibitory activity against HIV-1 Protease at 28 uM

## CC(C)C[C@H](NC(=O)[C@@H](NC(=O)[C@H](C)NC(=O)CNC(=O)CSCC1CCN2CCC(CO[Si](c3ccccc3)(c3ccccc3)C(C)(C)C)N=C2N1)[C@@H](C)OCc1ccccc1)C(=O)N[C@@H](CC(N)=O)C(=O)N[C@@H](Cc1ccccc1)C(=O)OCc1ccccc1 (stereo in doubt; 6 (S,S)) [listing 1 of 2 here]
[1]
  IC50: 1.6 µM

## COC(=O)[C@H](Cc1ccccc1)NC(=O)[C@H](CC(N)=O)NC(=O)[C@H](CC(C)C)NC(=O)[C@@H](NC(=O)[C@H](C)NC(=O)CCCCC(=O)OC[C@@H]1CCN2CC[C@@H](CO[Si](c3ccccc3)(c3ccccc3)C(C)(C)C)N=C2N1)[C@@H](C)O (X3-ATLNF-OMe)
[1]
  IC50: 1.9 µM
[2]
  Kid: 0.55 µM

## CC(C)C[C@H](NC(=O)[C@@H](NC(=O)[C@H](C)NC(=O)CNC(=O)CSCC1CCN2CCC(CO[Si](c3ccccc3)(c3ccccc3)C(C)(C)C)N=C2N1)[C@@H](C)OCc1ccccc1)C(=O)N[C@@H](CC(N)=O)C(=O)N[C@@H](Cc1ccccc1)C(=O)OCc1ccccc1 (stereo in doubt; 6 (S,S)) [listing 2 of 2 here]
[2]
  Kid: 0.15 µM

## CC(C)C[C@H](NC(=O)[C@@H](NC(=O)[C@H](C)NC(=O)CNC(=O)CSCC1CCN2CCC(CO[Si](c3ccccc3)(c3ccccc3)C(C)(C)C)N=C2N1)[C@@H](C)OCc1ccccc1)C(=O)N[C@@H](CC(N)=O)C(=O)N[C@@H](Cc1ccccc1)C(=O)O (some centres undefined) (X2-GAT(Bn)LNF-OH)
[1]
  IC50: 11 µM

## COC(=O)[C@H](Cc1ccccc1)NC(=O)[C@H](CC(N)=O)NC(=O)[C@H](CC(C)C)NC(=O)[C@@H](NC(=O)[C@H](C)NC(=O)CCCCC(=O)OC[C@@H]1CCN2CC[C@@H](CO)N=C2N1)[C@@H](C)O (X4-ATLNF-OMe)
[3]
  inhibition: 28%

## CC(C)C[C@H](NC(=O)[C@@H](NC(=O)[C@H](C)NC(=O)CNC(=O)CSCC1CCN2CCC(CO[Si](c3ccccc3)(c3ccccc3)C(C)(C)C)N=C2N1)[C@@H](C)OCc1ccccc1)C(=O)N[C@@H](CC(N)=O)C(=O)N[C@@H](Cc1ccccc1)C(=O)OCc1ccccc1 (stereo in doubt; 6'(R,R)) [listing 1 of 2 here]
[2]
  Kid: 0.15 µM

## CC(C)CCC[C@@H](C)[C@H]1CCC2C3CC=C4C[C@H](SC[C@@H]5CCN6CC[C@@H](CSCC(=O)NCC(=O)N[C@@H](C)C(=O)N[C@H](C(=O)N[C@@H](CC(C)C)C(=O)N[C@@H](CC(N)=O)C(=O)N[C@@H](Cc7ccccc7)C(=O)OCc7ccccc7)[C@@H](C)OCc7ccccc7)NC6=N5)CC[C@]4(C)C3CC[C@@]21C (some centres undefined) (X1-GAT(Bn)LNF-OBn)
[1]
  IC50: 3 µM
[4]
  Kic: 0.4 µM
[2]
  Kid: 0.4 µM

## COC(=O)[C@H](Cc1ccccc1)NC(=O)[C@H](CC(N)=O)NC(=O)[C@H](CC(C)C)NC(=O)[C@@H](NC(=O)[C@H](C)NC(=O)CCCCC(=O)NC[C@@H]1CCN2CC[C@@H](CO)N=C2N1)[C@@H](C)O (X6-ATLNF-OMe)
[5]
  NI: inactive

## COC(=O)[C@H](Cc1ccccc1)NC(=O)[C@H](CC(N)=O)NC(=O)[C@H](CC(C)C)NC(=O)[C@@H](NC(=O)[C@H](C)NC(=O)CCCCC(=O)NC[C@@H]1CCN2CC[C@@H](CO[Si](c3ccccc3)(c3ccccc3)C(C)(C)C)N=C2N1)[C@@H](C)O (X5-ATLNF-OMe)
[6]
  inhibition: 28%

## CC[C@H](C)[C@H](NC(=O)CNC(=O)CSCC1CCN2CCC(CO[Si](c3ccccc3)(c3ccccc3)C(C)(C)C)N=C2N1)C(=O)N[C@@H](COCc1ccccc1)C(=O)N[C@@H](Cc1ccc(OCc2ccccc2)cc1)C(=O)N[C@@H](CC(N)=O)C(=O)N[C@@H](CC(C)C)C(=O)OC (some centres undefined) (X2-GIS(Bn)Y(Bn)NL-OMe)
[1]
  IC50: 3.3 µM
[2]
  Kid: 0.29 µM

## CC(C)C[C@H](NC(=O)[C@@H](NC(=O)[C@H](C)NC(=O)CNC(=O)CSCC1CCN2CCC(CO[Si](c3ccccc3)(c3ccccc3)C(C)(C)C)N=C2N1)[C@@H](C)OCc1ccccc1)C(=O)N[C@@H](CC(N)=O)C(=O)N[C@@H](Cc1ccccc1)C(=O)OCc1ccccc1 (stereo in doubt; 6'(R,R)) [listing 2 of 2 here]
[1]
  IC50: 2 µM

## CC[C@H](C)[C@H](NC(=O)CNC(=O)CSCC1CCN2CCC(CO[Si](c3ccccc3)(c3ccccc3)C(C)(C)C)N=C2N1)C(=O)N[C@@H](CO)C(=O)N[C@@H](Cc1ccc(O)cc1)C(=O)N[C@@H](CC(N)=O)C(=O)N[C@@H](CC(C)C)C(=O)OC (some centres undefined) (X2-GISYNL-OMe)
[1]
  IC50: 5 µM
[4]
  Kic: 6 µM

## CC[C@H](C)[C@H](NC(=O)[C@H](C)NC(=O)CSCC1CCN2CCC(CO[Si](c3ccccc3)(c3ccccc3)C(C)(C)C)N=C2N1)C(=O)N[C@H](C(=O)N[C@@H](CC(C)C)C(=O)N[C@@H](Cc1c[nH]c2ccccc12)C(=O)OC)[C@@H](C)OCc1ccccc1 (some centres undefined) (X2-AIT(Bn)LW-OMe)
[1]
  IC50: 5 µM
[2]
  Kid: 6.5 µM
